PolyA inhibitor – polyadenylation inhibitors in yeast reporter cells, primary screen, luminescence, S. cerevisiae; S. cerevisiae SKY197-pL101 polyadenylation reporter, beta-gal luminescence; efflux-impaired pdr1/pdr3 knockout yeast; score 100 = 6 SD above DMSO; activity score, % at 12 µM; 300,000 compounds, 0.02% hits; AID 1875, 2009;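 active means lowest replicate activity score at least 50, where 100 means six control SD above control mean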;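 further: yeast exposed to compound for 9 h at 30 °C; higher score means more reporter readthrough which indicates perturbed polyadenylation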
Mot1-301 SUMO – yeast Mot1-301 growth rescue at high temperature, primary screen, SUMOylation pathway inhibitor project, S. cerevisiae, ATP luminescence, 38.5C. S. cerevisiae Mot1-301 growth rescue; percent above DMSO median, 100 means doubled. growth rescue, % at 18.8 µM. 320,000 compounds, 1% hits. AID 2716, 2010;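 active means every valid replicate shows activation above 250% relative to neutral control wells; inactive means the rest, any valid replicate at or below 250%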;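 further: OY570 slx delta 5 strain wells were the positive control but not used for scaling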
IMP-1 inh-1 – IMP-1 metallo-beta-lactamase inhibitors, primary screen, biochemical, epi-absorbance readout, Pseudomonas aeruginosa enzyme. AID 1556, 2009. 290,000 compounds, 0.45% hits. metallo-beta-lactamase IMP-1 (Pseudomonas aeruginosa). inhibition, % at 5.6 µM. purified IMP-1, nitrocefin hydrolysis, epi-absorbance fluorescence;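 active means inhibition above the mean plus 3 SD of all compounds in the same screening run, cut at about 4.5% in these data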;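 further: 0% = IMP-1 with DMSO and 100% = DMSO wells lacking enzyme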
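Assay system: purified recombinant IMP-1 beta-lactamase. Input: IMP-1 0.2 nM before substrate addition. Buffer or medium: Zinc- and detergent-supplemented HEPES buffer, pH 7.1. Schedule: 25 °C, 15 min preincubation, 25 min reaction. Signal: Epi-absorbance fluorescence, 480 nm excitation, 530 nm emission. Evaluation: percent inhibition from optical density relative to buffer-blank wells.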
NALP3 yeast inh – NALP3 inflammasome inhibitors in reconstituted yeast, primary screen, luminescence, uHTS; Yeast reconstituted NLRP3/ASC/caspase-1, beta-gal luminescence, 24 h; AID 2825, 2010; 330,000 compounds, 0.39% hits; inhibition, % at 10 µM;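 active means inhibition of 50% or more; inactive means inhibition below 50%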;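 further: plate controls were induced DMSO wells for no effect and uninduced yeast grown without galactose for full effect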
VIM-2 inh – VIM-2 metallo-beta-lactamase inhibitors, primary screen, biochemical, epi-absorbance readout, Pseudomonas aeruginosa enzyme; purified VIM-2, nitrocefin hydrolysis, epi-absorbance fluorescence; inhibition, % at 5.6 µM; 290,000 compounds, 0.89% hits;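 active means inhibition above the mean of all tested compounds plus 3 SD, cutoff set per screening run, cut at about 7.5% in these data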;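 further: red hydrolysis product quenches plate fluorescence so inhibitors raise well fluorescence; 0% = enzyme with DMSO and 100% = DMSO without enzyme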
NALP1 inh – NALP1 inflammasome inhibitors in reconstituted yeast, colorimetric, S. cerevisiae, triplicate retest. AID 2071, 2009. S. cerevisiae NALP1/ASC/caspase-1 growth, X-gal OD620, 72 h. inhibition, % at 10 µM. 280,000 compounds, 0.61% hits; in the data active means inhibition mostly above about 24%, no sharp cut-off; inactive means mostly below about 32%
IMP-1 inh-2 – IMP-1 metallo-beta-lactamase inhibitors, confirmation, selectivity assay for selective VIM-2 inhibitor project, biochemical, epi-absorbance readout, triplicate; inhibition, % at 5.6 µM; 1,300 tested, under 10 active; purified IMP-1, nitrocefin hydrolysis, epi-absorbance fluorescence; shares compounds with VIM-2 inh; call rule not given here;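 further: 0% = enzyme with vehicle and 100% = vehicle without enzyme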
VIM-2 FRET inh – VIM-2 inhibitors in FRET format, confirmation, artefact control for selective VIM-2 inhibitor project, biochemical, epi-absorbance artifact exclusion; shares compounds with VIM-2 inh; purified VIM-2, CCF2 FRET substrate hydrolysis; inhibition, % at 5.6 µM; 1,300 compounds, 23% hits; AID 1857, 2009;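 active means inhibition above the mean of all tested compounds plus 3 SD, cut at about 19% in these data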;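 further: 0% = VIM-2 plus DMSO and 100% = no enzyme wells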
TEM-1 inh – TEM-1 serine beta-lactamase inhibitors, counter-screen for VIM-2 inhibitor project, biochemical, epi-absorbance, HTS. shares compounds with VIM-2 inh. Purified TEM-1, nitrocefin hydrolysis, epi-absorbance fluorescence. inhibition, % at 5.6 µM. 1,300 compounds, 3% hits. AID 1866, 2009;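 active means inhibition above that campaign's mean inhibition plus 3 SD, cut at about 0.46% in these data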;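 further: 0% = TEM-1 with DMSO and 100% = TEM-1 with 100 µM potassium clavulanate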
Target sequence (P62593 whole entry, looked up): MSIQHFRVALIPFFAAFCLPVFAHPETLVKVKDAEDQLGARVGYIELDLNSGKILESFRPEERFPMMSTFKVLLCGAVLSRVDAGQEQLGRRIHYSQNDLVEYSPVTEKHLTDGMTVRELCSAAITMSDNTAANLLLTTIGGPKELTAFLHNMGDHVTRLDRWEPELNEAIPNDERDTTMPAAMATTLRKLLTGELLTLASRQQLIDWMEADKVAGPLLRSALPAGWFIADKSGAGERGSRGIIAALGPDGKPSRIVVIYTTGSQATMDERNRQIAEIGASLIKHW
VIM-2 confirm 2 – VIM-2 metallo-beta-lactamase inhibitors, confirmation, biochemical, epi-absorbance, hits shared with IMP-1 screen | shares compounds with VIM-2 inh | purified VIM-2, nitrocefin hydrolysis | inhibition, % at 5.6 µM | 1,300 compounds, 96% hits | AID 2187, 2009;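 active means inhibition of the VIM-2 beta-lactamase enzyme above about 11% from the earlier first-round screen, limit read from the data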;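 further: 0% = VIM-2 with DMSO and 100% = buffer wells without enzyme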
Numbers without * were called inactive; ? = inconclusive; / = not tested or not shown. Shown are actives, neighbours in structure and some others; about 2.9% of the full set was active somewhere.

SMILES	PolyA inhibitor	Mot1-301 SUMO	IMP-1 inh-1	NALP3 yeast inh	VIM-2 inh	NALP1 inh	IMP-1 inh-2	VIM-2 FRET inh	TEM-1 inh	VIM-2 confirm 2
CCOCCCn1c(=N)c(C(=O)NCCN2CCOCC2)cc2c(=O)n3cccc(C)c3nc21	/	-8	-2	7	1	/	/	/	/	/
CCOc1ccc(CNC(=O)C2Cc3cc(S(=O)(=O)N4CCCC4)ccc3N2C(C)=O)cc1 (stereo unspecified)	1	3	0	10	25*	2	-4	-3	-4	1
O=C(O)CC(CP(=O)(c1ccccc1)c1ccccc1)C(=O)O (stereo unspecified)	-10	-4	-1	7	-1	18	/	/	/	/
CCOC(=O)Cc1nnc(NC(=O)CSc2nnc3c4ccccc4n(C)c3n2)s1	-10	9	-3	8	17*	15	-2	-1	-11	38*
COc1ccc(-c2cc(C(F)(F)F)n3nc(C(=O)NCCCn4ccnc4)cc3n2)cc1	15	1	-3	13	29*	5	-2	-13	-6	48*
CCCCn1c(N)c(N(C)C(=O)c2ccc(Br)o2)c(=O)[nH]c1=O	/	-2	/	-14	/	/	/	/	/	/
CC(=O)Nc1ccc(S(=O)(=O)N(C)CC(=O)OCCOc2cccc(C)c2)cc1	-10	-3	0	8	-1	28	/	/	/	/
COc1ccc(NC(=O)c2ccc3c(=O)n(CC4CCCO4)c(=S)[nH]c3c2)c(OC)c1 (stereo unspecified)	21	-5	-1	18	-2	-6	/	/	/	/
CCOC(=O)c1c(C)n(C)c2ccc(OCC(O)CN3CCN(C)CC3)cc12 (stereo unspecified)	10	-18	3	11	69*	-1	-3	4	-6	75*
CCOC(=O)c1cnc(-n2nc(C)cc2C)nc1NC1CCCCC1	-36	-18	-5	28	14*	2	-6	-28	-7	28*
CCOC(=O)C1CCCN(C2=NC(=O)/C(=C/c3ccc(OC)cc3)S2)C1 (stereo unspecified)	16	1	-3	10	-4	20	/	/	/	/
CCC(C)NC(=O)c1cc2c(=O)n3cccc(C)c3nc2s1 (stereo unspecified)	0	55	-3	34	20*	14	-3	-6	-3	27*
Oc1[nH]c2ccccc2c1C=Nc1ccccc1	-1	0	-1	21	12*	8	-2	25*	-4	21*
Cc1ccc2oc(=O)c3cc(C(=O)NCCCN4CCN(C)CC4)sc3c2c1	-12	27	-2	4	13*	13	-2	0	-9	20*
CCc1n[nH]c(=S)n1/N=C/C(C)=C\c1ccccc1	-5	-8	-2	44	57*	10	-4	83*	-10	70*
O=c1c(-c2n[nH]c(=S)n2-c2ccccc2)cccn1Cc1cccc(Cl)c1	-1	20	-4	21	25*	-3	-3	48*	-9	31*
CC(=O)c1cccc(NC(=O)c2csc3c2CCCCC3)c1	-24	-8	-2	10	-1	8	/	/	/	/
CCCN1CCN(CCCNC(=O)c2cc3c(=O)[nH]c4ccc(C)cc4c3s2)CC1	?	-21	-4	10	6	16	/	/	/	/
CCSc1nnc2nc(C)cc(C)n12	3	300	-1	7	-1	5	/	/	/	/
CSc1nnc2c(n1)OC(C)N(C(=O)c1ccccc1)c1ccccc1-2 (stereo unspecified)	-15	-13	-5	5	-2	13	/	/	/	/
CN(C)CCCN(C(=O)CCc1ccccc1)c1nc2c(F)cccc2s1	14	85	-1	30	-2	25	/	/	/	/
COC(=O)c1c(NC(=O)C(=O)NCCCN2CCOCC2)sc2c1CCC2	18	3	-2	24	14*	7	-2	1	-9	25*
Cc1cc(-c2ccco2)n2c(nc3ccccc32)c1C#N	9	7	-2	3	18*	6	-3	32*	-4	43*
O=C(NCCS(=O)(=O)N1CCc2ccccc2C1)c1ccccc1	-13	-3	/	12	/	/	/	/	/	/
Cc1ccc(N2C(=O)C3CCCN3C2=S)cc1 (stereo unspecified)	-1	231	0	9	0	5	/	/	/	/
SMILES	PolyA inhibitor	Mot1-301 SUMO	IMP-1 inh-1	NALP3 yeast inh	VIM-2 inh	NALP1 inh	IMP-1 inh-2	VIM-2 FRET inh	TEM-1 inh	VIM-2 confirm 2
CCc1nnc2c(NCCc3ccc(OC)c(OC)c3)nc3ccccc3n12	13	/	-2	4	15*	8	-2	0	-4	21*
Cc1ccc(C2=NN(CCC#N)C(=O)CO2)cc1	-2	-7	-1	16	-2	3	/	/	/	/
Cn1nc(C(=O)OCC(=O)c2ccc(Cl)cc2)c2ccccc2c1=O	/	35	/	13	/	/	/	/	/	/
Clc1cccc(-c2ccc(/C=N/n3cnnc3)o2)c1Cl	-6	5	-3	10	29*	2	-3	-8	-5	64*
Nc1nc(/C=C/c2cccnc2)nc(-c2ccccc2O)n1	-37	24	-1	-18	23*	25	-3	-4	-7	60*
CN1CCN(c2ccc(NC(=S)NC(=O)c3cccc4ccccc34)cc2)CC1	0	-3	1	24	20*	10	-2	-8	-6	29*
CCCCC(=O)N/N=C/c1ccc(-c2ccc([N+](=O)[O-])cc2)o1	-2	-1	1	11	-2	23	/	/	/	/
CC(C)c1cc(C(=O)NNC(=S)NC2CCCCC2)cs1	8	-14	-3	24	-2	-3	/	/	/	/
Cc1c(OC(C)C(=O)NCc2ccncc2)ccc2c3c(c(=O)oc12)CCC3 (stereo unspecified)	-5	17	-1	8	23*	16	-2	-5	-11	36*
CCN(CC)c1ccc(S(=O)(=O)N2CCCCC2)cc1NC(=O)C1CCC1	0	-2	/	18	/	/	/	/	/	/

Screens (PubChem)
